The target of series [1] is T1, Signal transducer and activator of transcription 6 (Homo sapiens, UniProt P42226).
T1 sequence (P42226 whole entry): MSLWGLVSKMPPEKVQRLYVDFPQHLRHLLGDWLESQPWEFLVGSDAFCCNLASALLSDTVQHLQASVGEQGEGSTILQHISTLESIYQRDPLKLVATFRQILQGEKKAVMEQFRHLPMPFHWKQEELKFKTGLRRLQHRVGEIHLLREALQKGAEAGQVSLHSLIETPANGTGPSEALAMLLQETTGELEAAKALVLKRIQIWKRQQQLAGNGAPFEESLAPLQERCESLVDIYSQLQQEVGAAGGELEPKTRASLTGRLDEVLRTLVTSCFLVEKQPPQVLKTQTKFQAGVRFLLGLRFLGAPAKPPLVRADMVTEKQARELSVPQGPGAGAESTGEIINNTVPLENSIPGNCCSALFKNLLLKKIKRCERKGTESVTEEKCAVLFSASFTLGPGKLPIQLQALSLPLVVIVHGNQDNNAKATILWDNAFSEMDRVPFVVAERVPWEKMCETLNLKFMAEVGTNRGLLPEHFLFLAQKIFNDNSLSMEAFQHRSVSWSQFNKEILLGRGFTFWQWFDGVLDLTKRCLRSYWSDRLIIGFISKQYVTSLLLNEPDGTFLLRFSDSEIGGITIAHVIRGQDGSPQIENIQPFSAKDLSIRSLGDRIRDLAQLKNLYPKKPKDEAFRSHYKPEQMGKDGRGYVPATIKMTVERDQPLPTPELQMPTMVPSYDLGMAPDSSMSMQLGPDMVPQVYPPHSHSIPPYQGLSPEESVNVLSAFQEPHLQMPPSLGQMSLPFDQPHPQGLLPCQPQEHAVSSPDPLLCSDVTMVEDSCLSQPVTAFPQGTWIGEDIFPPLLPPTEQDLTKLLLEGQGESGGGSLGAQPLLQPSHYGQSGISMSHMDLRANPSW
As to the kind of experiment: Binding affinity to human recombinant STAT6 assessed as dissociation constant incubated for 15 mins by biolayer interferometry. The gist of the method:
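Biolayer interferometry with recombinant human STAT1, STAT2, STAT3, STAT4, STAT5A, STAT5B or STAT6 proteins containing their SH2 domain. Compound run in 2× serial dilutions from 200 nM. Kd taken from steady-state fitting of equilibrium responses against concentration using a 1:1 binding model.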

The target of series [2] is T2, Signal transducer and activator of transcription 3 (Homo sapiens, UniProt P40763). The experiment in a line: Induction of STAT3 degradation in human SU-DHL-1 cells incubated for 4 hrs by western blot analysis. In kind it is cell-based. The gist of the method: (§1)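 Cells treated 4 h with compounds across 25 nM to 100 μM; STAT proteins detected by Western blot with GAPDH as loading control; STAT3 DC50 estimated by densitometry of STAT3 relative to GAPDH. Applies to MOLM-16 for all STATs, and to SU-DHL-1 and SUP-M2 for STAT3.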
T2 sequence (P40763 whole entry): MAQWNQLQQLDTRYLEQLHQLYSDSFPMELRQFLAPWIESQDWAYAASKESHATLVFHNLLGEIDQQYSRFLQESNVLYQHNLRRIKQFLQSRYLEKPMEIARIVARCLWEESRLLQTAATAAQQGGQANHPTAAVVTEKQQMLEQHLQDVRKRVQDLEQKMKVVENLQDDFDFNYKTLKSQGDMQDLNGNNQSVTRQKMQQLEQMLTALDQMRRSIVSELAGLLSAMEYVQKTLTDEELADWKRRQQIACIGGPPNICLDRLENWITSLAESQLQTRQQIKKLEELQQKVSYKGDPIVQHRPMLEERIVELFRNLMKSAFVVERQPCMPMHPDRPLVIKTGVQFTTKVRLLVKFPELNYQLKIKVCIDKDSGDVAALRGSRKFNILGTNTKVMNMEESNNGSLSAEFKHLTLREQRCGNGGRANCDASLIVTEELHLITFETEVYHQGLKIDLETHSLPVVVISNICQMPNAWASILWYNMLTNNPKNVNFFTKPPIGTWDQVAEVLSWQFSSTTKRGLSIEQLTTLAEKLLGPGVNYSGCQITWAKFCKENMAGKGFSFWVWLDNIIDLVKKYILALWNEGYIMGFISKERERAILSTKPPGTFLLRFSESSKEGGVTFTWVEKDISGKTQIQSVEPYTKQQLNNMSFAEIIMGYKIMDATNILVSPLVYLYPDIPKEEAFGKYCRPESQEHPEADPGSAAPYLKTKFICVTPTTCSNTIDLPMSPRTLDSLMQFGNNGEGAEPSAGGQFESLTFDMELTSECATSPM

Series [3] addresses T2, Signal transducer and activator of transcription 3. The experiment in a line: Induction of STAT3 degradation in human MOLM-16 cells for 4 hrs by western blot analysis. It counts as cell-based. To be noted: molm16. The gist of the method: as §1
Series [4] can be described thus: Drug metabolism buffer pH 4 assessed as conversion to 5-amino-4-(4-(8-((5S,8S,10aR)-8-((S)-5-amino-1-(benzhydrylamino)-1,5-dioxopentan-2-ylcarbamoyl)-6-oxo-5-(5-(phosphonocarbonyl)-1H-indole-2-carboxamido)octahydropyrrolo[1,2-a][1,5]diazocin-3(4H)-yl)-8-oxooct-1-ynyl)-1-oxoisoindolin-2-yl)-5-oxopentanoic acid measured upto 100 hrs by LC/MS/MS analysis. To be noted: time hrs <=100. The gist of the method:
(§2)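 Parent compound incubated in buffer at pH 4 or pH 8, at room temperature or 37 °C. Percentages of the parent, the hydrolysis product and the glutarimide ring-opened product followed over time, up to 96 h.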

Series [5] in a line: Drug uptake in SCID mouse xenografted with human MOLM16 cells assessed as (2-(((5S,8S,10aR)-8-(((S)-5-amino-1-(benzhydrylamino)-1,5-dioxopentan-2-yl)carbamoyl)-3-(8-(2-(2,6-dioxopiperidin-3-yl)-1-oxoisoindolin-4-yl)oct-7-yno yl)-6-oxodecahydropyrrolo[1,2-a][1,5]diazocin-5-yl)carbamoyl)-1H-indole-5-carbonyl)phosphonic acid level in plasma at 50 mg/kg, iv measured after 6 hrs by LC-MS/MS. In kind it is ADME, organism-based. To be noted: in vivo. The gist of the method:
(§3)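 SCID mice bearing MOLM-16 xenografts given a single iv dose of 50 mg/kg. Concentrations of parent and hydrolysis product measured in plasma (ng/mL) and tumor tissue (ng/g) at 1, 6 and 24 h.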

Series [6] is described as follows: Drug metabolism buffer pH 8 assessed as conversion to 5-amino-4-(4-(8-((5S,8S,10aR)-8-((S)-5-amino-1-(benzhydrylamino)-1,5-dioxopentan-2-ylcarbamoyl)-6-oxo-5-(5-(phosphonocarbonyl)-1H-indole-2-carboxamido)octahydropyrrolo[1,2-a][1,5]diazocin-3(4H)-yl)-8-oxooct-1-ynyl)-1-oxoisoindolin-2-yl)-5-oxopentanoic acid measured upto 100 hrs by LC/MS/MS analysis. To be noted: time hrs <=100. The gist of the method: as §2

Series [7] addresses Protein cereblon/Signal transducer and activator of transcription 5A (Homo sapiens) (UniProt P42229+Q96SW2). The experiment in a line: Protac activity at CRBN/STAT5 in human SU-DHL-1 cells […] at 0.25 to 100 uM incubated for 4 hrs by Western blot analysis. In kind it is cell-based. As to conditions: dose lower 0.25 µM.
A short description of series [8]: Stability of compound in buffer pH 8 assessed as conversion to (2-(((5S,8S,10aR)-8-(((S)-5-amino-1-(benzhydrylamino)-1,5-dioxopentan-2-yl)carbamoyl)-3-(8-(2-(2,6-dioxopiperidin-3-yl)-1-oxoisoindolin-4-yl)oct-7-ynoyl)-6-oxodecahydropyrrolo[1,2-a][1,5]diazocin-5-yl)carbamoyl)-1H-indole-5-carbonyl)phosphonic acid by measuring half life by LC/MS/MS analysis. In kind it is physicochemical. The gist of the method:
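SD-36 incubated in pH 8 buffer at room temperature; percentages of parent and hydrolysis products followed over time; half-life of conversion derived from the time course.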

Series [9] is described as follows: Drug uptake in SCID mouse xenografted with human MOLM16 cells assessed as (2-(((5S,8S,10aR)-8-(((S)-5-amino-1-(benzhydrylamino)-1,5-dioxopentan-2-yl)carbamoyl)-3-(8-(2-(2,6-dioxopiperidin-3-yl)-1-oxoisoindolin-4-yl)oct-7-yno yl)-6-oxodecahydropyrrolo[1,2-a][1,5]diazocin-5-yl)carbamoyl)-1H-indole-5-carbonyl)phosphonic acid level in plasma at 50 mg/kg, iv measured after 24 hrs by LC-MS/MS. In kind it is ADME, organism-based. To be noted: in vivo. The gist of the method: as §3

For series [10], the target named is Protein cereblon/Signal transducer and activator of transcription 6 (Homo sapiens) (UniProt P42226+Q96SW2). The experiment in a line: In vivo protac activity at CRBN/STAT6 degradation in SCID mouse xenografted with human MOLM16 cells assessed as reduction in STAT6 in tumor tissue at 50 mg/kg, iv measured after 24 hrs by immunoblotting analysis. In kind it is functional, organism-based. The gist of the method:
(§4)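 SCID mice bearing MOLM-16 tumors given a single iv dose of 50 mg/kg or dosing vehicle. Tumor lysates immunoblotted for STAT3, STAT1 and STAT6 at time points from 1 h to at least 24 h.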

The target of series [11] is Protein cereblon/Signal transducer and activator of transcription 3 (Homo sapiens, UniProt P40763+Q96SW2). The experiment in a line: In vivo protac activity at CRBN/STAT3 degradation in SCID mouse xenografted with human MOLM16 cells assessed as reduction in STAT3 in tumor tissue at 50 mg/kg, iv measured after 24 hrs by immunoblotting analysis. It counts as functional, organism-based. The gist of the method: as §4
Sequence of Protein cereblon/Signal transducer and activator of transcription 3 (P40763 2-770 limits assumed): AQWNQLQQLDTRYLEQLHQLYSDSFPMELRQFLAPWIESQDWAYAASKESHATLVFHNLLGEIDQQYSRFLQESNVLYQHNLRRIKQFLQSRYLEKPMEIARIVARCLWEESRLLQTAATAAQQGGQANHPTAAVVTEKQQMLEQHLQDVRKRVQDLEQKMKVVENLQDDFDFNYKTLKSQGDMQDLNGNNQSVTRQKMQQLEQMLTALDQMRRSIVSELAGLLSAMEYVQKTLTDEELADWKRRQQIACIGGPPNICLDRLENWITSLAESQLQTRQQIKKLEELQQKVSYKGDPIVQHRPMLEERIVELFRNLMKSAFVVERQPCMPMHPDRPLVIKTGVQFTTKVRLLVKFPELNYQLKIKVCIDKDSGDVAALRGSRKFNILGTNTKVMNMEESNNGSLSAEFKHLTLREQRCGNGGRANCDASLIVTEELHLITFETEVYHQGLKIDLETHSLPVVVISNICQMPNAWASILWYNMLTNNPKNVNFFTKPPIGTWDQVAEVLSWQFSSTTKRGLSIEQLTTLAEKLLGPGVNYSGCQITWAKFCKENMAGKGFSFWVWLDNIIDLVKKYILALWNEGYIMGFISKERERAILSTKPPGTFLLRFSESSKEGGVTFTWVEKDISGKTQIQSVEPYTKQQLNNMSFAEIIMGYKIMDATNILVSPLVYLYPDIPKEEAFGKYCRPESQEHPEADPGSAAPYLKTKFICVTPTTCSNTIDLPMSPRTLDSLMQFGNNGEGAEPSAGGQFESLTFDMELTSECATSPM
Sequence of Protein cereblon/Signal transducer and activator of transcription 3 (Q96SW2 whole entry partner): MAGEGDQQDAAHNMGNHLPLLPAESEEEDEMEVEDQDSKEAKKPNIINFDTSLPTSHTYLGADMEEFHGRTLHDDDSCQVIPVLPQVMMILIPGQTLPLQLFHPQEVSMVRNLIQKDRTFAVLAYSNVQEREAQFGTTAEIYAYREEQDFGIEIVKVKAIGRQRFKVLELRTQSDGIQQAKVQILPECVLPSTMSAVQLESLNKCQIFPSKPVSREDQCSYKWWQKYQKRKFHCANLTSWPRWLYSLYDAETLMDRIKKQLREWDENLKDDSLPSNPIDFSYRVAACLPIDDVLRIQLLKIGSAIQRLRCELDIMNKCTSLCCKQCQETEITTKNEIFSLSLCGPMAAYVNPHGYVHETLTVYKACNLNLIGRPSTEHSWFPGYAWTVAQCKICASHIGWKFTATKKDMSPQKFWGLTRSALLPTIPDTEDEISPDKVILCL

The source made the active and inactive calls. The rule behind the calls is not given here.

Sequence of Protein cereblon/Signal transducer and activator of transcription 5A (Homo sapiens) (P42229 whole entry, looked up): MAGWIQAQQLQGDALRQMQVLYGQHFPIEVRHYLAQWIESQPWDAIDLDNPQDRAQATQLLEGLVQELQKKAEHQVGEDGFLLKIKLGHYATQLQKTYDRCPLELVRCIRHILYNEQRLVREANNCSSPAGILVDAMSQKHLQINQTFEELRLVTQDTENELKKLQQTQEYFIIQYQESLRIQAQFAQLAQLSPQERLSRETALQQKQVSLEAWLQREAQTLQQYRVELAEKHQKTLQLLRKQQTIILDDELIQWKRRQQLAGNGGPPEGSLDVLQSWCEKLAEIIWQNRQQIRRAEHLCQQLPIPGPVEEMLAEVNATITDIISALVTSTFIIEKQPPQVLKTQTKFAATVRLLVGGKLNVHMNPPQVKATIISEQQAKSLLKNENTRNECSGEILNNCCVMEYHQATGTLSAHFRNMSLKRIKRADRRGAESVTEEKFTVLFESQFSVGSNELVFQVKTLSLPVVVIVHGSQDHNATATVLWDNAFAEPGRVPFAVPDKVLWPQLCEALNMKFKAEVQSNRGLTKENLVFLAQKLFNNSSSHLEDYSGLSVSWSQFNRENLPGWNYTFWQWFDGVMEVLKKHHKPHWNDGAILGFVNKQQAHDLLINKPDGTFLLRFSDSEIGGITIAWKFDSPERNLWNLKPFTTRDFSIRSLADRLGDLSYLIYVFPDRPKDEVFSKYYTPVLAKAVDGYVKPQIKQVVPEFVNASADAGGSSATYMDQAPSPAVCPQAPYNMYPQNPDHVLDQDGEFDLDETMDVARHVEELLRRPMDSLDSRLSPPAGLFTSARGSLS
Sequence of Protein cereblon/Signal transducer and activator of transcription 5A (Homo sapiens) (Q96SW2 whole entry, looked up): as the sequence (Q96SW2 whole entry partner) above
Sequence of Protein cereblon/Signal transducer and activator of transcription 6 (Homo sapiens) (Q96SW2 whole entry partner, one chain of several): as the sequence (Q96SW2 whole entry partner) above

On to `NC(=O)CC[C@H](NC(=O)[C@@H]1CC[C@@H]2CCN(C(=O)CCCCCC#Cc3cccc4c3CN(C3CCC(=O)NC3=O)C4=O)C[C@H](NC(=O)c3cc4cc(C(=O)P(=O)(O)O)ccc4[nH]3)C(=O)N21)C(=O)NC(c1ccccc1)c1ccccc1` (stereo partly specified), for which the Kd in series [1] is > 10 nM. Besides, the half-maximal degradation concentration (DC50) turned out to be 17 nM in [2] and 120 nM in series [3].

As to `NC(=O)CC[C@H](NC(=O)[C@@H]1CC[C@@H]2CCN(C(=O)CCCCCC#Cc3cccc4c3CN(C3CCC(=O)NC3=O)C4=O)C[C@H](NC(=O)c3cc4cc(C(F)(F)P(=O)(O)O)ccc4[nH]3)C(=O)N21)C(=O)NC(c1ccccc1)c1ccccc1` (stereo partly specified), the values for the Drug metabolism entry in series [4] and in series [6] were “Metabolite not detected” and “Metabolite detected”, respectively. Further, the Drug uptake in series [5] was 25560 ng/mL; in series [9], 305 ng/mL. The result in series [7] and in series [10] was inactive. The t1/2 in series [8] was found to be 22 h. Further, in series [11], the outcome was Active.

For the origin of these results see ChEMBL document CHEMBL4706770, “SD-91 as A Potent and Selective STAT3 Degrader Capable of Achieving Complete and Long-Lasting Tumor Regression” (ACS Med Chem Lett, 2021).
